Results published in ChEMBL document CHEMBL1157805, “Virtual screening, selection and development of a benzindolone structural scaffold for inhibition of lumazine synthase” (Bioorg Med Chem, 2010).

Key:
[1] = Inhibition of Mycobacterium tuberculosis recombinant riboflavin synthase at […] state after 30 mins by fluorescence assay
Procedure, shortened: (§1)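 Recombinant M. tuberculosis riboflavin synthase (1 μM) in 100 mM Tris-HCl pH 7.0, 100 mM NaCl, 5 mM DTT, 2% DMSO. 6,7-Dimethyl-8-ribityllumazine substrate was varied 3–60 μM and inhibitor 0–200 μM. Reactions were started with substrate. Riboflavin formation was monitored at 470 nm for 30 min at 27 °C. Velocity–substrate data for all inhibitor levels were fitted by nonlinear regression to alternative inhibition models.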

[2] = biological target: T1, 6,7-dimethyl-8-ribityllumazine synthase (Mycobacterium tuberculosis, UniProt P9WHE9); assay: Inhibition of Mycobacterium tuberculosis recombinant lumazine synthase at enzyme-inhibitor complex state after 30 mins by fluorescence assay
T1 sequence (P9WHE9 whole entry): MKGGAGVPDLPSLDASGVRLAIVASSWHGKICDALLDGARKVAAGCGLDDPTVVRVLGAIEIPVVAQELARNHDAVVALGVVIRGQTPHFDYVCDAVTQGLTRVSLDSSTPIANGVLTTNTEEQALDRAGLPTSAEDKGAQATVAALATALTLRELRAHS
Procedure, shortened: (§2)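 Recombinant M. tuberculosis lumazine synthase (2 μM) in 100 mM Tris-HCl pH 7.0, 100 mM NaCl, 5 mM DTT, 2% DMSO. Dihydroxybutanone phosphate was fixed at 100 μM, pyrimidinedione substrate varied 3–100 μM, and inhibitor 0–200 μM. Reactions were started with the pyrimidinedione substrate. Lumazine formation was read at 408 nm for 30 min at 27 °C. Velocity–substrate data were fitted by nonlinear regression to alternative inhibition models.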

[3] = biological target: T1, 6,7-dimethyl-8-ribityllumazine synthase; assay: Inhibition of Mycobacterium tuberculosis recombinant lumazine synthase at enzyme-substrate-inhibitor complex state after 30 mins by fluorescence assay; procedure, shortened: as §2
[4] = Inhibition of Mycobacterium tuberculosis recombinant riboflavin synthase at enzyme-substrate-inhibitor complex state after 30 mins by fluorescence assay; procedure, shortened: as §1

| SMILES | Ki [1] [µM] | Ki [2] [µM] | Ki [3] [µM] | Ki [4] [µM] |
| --- | --- | --- | --- | --- |
| O=C1Nc2ccc(S(=O)(=O)NCCCCC(F)(F)P(=O)(O)O)c3cccc1c23 | 4.1 | 832 | 518 | > 1000 |
| O=C1Nc2ccc(S(=O)(=O)NCCCCCCOP(=O)(O)O)c3cccc1c23 | 9.8 |  | 723 | 898 |
| CCOC(=O)C(=O)Nc1c(Cl)[nH]c(=O)[nH]c1=O |  | 832 |  |  |
| O=C1Nc2ccc(S(=O)(=O)NCCOP(=O)(O)O)c3cccc1c23 |  | 260 |  |  |
| O=C1Nc2ccc(S(=O)(=O)NCCCOP(=O)(O)O)c3cccc1c23 |  | 99 |  |  |
| O=C(O)CNS(=O)(=O)c1ccc2c3c(cccc13)C(=O)N2 |  | 70 |  |  |
| O=C1Nc2ccc(S(=O)(=O)NCCCCOP(=O)(O)O)c3cccc1c23 |  | 38 |  |  |
